The record followed here is ChEMBL document CHEMBL1138658, “Novel 2-aminotetralin and 3-aminochroman derivatives as selective serotonin 5-HT7 receptor agonists and antagonists” (J Med Chem, 2004).

Test [1] concerns the target T1, 5-hydroxytryptamine receptor 7 (Rattus norvegicus, UniProt P32305). In words: Inhibition of [3H]5-HT binding to rat 5-HT7 receptor. Summed up:
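Displacement of [3H]-5-HT from rat 5-HT7 receptor expressed in CHO or Sf9 cells.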

The target of test [2] is 5-hydroxytryptamine receptor 2A (Rattus norvegicus, UniProt P14842). Put plainly: Inhibition of [3H]- Ketanserin binding to rat cortex 5-HT2A receptor.
Sequence of 5-hydroxytryptamine receptor 2A (P14842 whole entry): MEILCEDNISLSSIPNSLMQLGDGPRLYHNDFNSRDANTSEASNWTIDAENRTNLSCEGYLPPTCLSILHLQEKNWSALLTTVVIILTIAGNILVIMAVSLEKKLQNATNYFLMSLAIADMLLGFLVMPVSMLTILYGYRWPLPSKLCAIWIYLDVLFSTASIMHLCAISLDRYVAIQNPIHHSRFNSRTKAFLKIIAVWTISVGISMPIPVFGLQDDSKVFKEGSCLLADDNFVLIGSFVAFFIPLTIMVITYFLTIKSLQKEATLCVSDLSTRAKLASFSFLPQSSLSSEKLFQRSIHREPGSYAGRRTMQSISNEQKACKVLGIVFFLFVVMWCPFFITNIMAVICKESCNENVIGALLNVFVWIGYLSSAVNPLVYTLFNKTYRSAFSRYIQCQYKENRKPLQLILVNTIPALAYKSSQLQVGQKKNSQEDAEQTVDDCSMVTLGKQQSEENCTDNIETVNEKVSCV
For test [3], the target named is T1, 5-hydroxytryptamine receptor 7. Put plainly: Inhibition of [3H]-5-HT binding to rat 5-hydroxytryptamine 7 receptor. In a few lines:
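Rat 5-HT7 receptor expressed in CHO or Sf9 cells; [3H]-5-HT radioligand displacement.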

The target in test [4] is D(1A) dopamine receptor (Rattus norvegicus, UniProt P18901). Put plainly: Inhibition of [3H]SCH-23390 binding to rat striatum Dopamine receptor 1. In kind it is tissue-based.
Sequence of D(1A) dopamine receptor (P18901 whole entry): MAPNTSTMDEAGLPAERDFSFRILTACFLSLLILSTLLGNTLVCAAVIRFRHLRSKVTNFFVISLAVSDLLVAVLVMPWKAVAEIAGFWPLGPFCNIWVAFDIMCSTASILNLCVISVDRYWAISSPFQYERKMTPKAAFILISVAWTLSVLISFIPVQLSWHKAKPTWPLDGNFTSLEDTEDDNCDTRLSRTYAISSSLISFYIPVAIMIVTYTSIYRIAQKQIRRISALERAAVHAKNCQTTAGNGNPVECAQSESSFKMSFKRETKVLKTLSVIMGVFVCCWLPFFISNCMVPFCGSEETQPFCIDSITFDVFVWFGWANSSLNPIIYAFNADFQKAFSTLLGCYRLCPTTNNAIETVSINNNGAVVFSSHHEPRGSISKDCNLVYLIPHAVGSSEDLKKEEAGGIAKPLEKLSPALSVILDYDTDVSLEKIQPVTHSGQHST
The target in test [5] is T2, Adrenergic receptor alpha-2 (Rattus norvegicus, UniProt P22086+P19328+P22909).
T2 sequence (P22086 whole entry): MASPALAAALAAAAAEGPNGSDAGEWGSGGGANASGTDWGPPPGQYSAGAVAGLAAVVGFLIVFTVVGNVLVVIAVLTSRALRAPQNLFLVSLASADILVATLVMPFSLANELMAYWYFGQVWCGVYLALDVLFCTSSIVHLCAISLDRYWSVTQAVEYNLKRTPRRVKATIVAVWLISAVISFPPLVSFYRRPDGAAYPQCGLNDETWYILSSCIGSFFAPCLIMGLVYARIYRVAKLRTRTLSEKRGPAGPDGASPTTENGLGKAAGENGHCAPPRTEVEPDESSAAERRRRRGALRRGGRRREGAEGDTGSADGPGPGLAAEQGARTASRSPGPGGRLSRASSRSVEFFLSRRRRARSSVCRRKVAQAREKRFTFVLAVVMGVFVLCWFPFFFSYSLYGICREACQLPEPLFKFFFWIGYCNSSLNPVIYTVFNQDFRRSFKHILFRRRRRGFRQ
T2 sequence (P19328 whole entry): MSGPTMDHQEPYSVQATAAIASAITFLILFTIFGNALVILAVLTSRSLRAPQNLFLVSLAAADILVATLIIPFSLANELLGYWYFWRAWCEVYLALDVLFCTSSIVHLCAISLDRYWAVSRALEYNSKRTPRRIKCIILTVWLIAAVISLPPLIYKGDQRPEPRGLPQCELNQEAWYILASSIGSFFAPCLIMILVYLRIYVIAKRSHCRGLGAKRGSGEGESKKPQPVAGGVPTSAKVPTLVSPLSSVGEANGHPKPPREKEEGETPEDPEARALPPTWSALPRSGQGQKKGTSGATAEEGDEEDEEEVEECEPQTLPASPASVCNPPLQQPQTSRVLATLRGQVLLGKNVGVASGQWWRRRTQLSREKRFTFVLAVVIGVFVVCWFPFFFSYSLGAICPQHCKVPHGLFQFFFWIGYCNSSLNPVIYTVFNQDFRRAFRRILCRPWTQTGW
T2 sequence (P22909 whole entry): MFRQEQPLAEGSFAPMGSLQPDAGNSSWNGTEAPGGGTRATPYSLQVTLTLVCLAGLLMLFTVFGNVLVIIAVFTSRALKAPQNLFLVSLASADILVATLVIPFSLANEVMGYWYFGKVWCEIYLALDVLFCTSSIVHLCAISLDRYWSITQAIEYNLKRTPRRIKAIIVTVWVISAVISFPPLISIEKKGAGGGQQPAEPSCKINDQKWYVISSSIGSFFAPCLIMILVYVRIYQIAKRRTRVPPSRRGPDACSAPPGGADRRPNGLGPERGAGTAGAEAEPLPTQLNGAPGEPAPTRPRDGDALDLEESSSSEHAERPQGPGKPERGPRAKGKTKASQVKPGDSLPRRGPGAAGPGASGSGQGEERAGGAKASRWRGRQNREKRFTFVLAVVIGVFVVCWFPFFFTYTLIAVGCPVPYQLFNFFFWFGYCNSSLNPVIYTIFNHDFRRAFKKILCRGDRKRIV
In words: Inhibition of [3H]RX-821002 binding to rat cortex Alpha 2 receptor.

In test [6] the target is 5-hydroxytryptamine receptor 7 (Rattus norvegicus) (UniProt P32305). In words: Stimulation of cAMP production in CHO cells expressing rat 5-hydroxytryptamine 7 receptor. In kind it is functional, cell-based. In a few lines: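 cAMP production in CHO cells expressing rat 5-HT7 receptor. Efficacy is expressed as percent of the 5-HT-stimulated production.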
Sequence of 5-hydroxytryptamine receptor 7 (Rattus norvegicus) (P32305 whole entry): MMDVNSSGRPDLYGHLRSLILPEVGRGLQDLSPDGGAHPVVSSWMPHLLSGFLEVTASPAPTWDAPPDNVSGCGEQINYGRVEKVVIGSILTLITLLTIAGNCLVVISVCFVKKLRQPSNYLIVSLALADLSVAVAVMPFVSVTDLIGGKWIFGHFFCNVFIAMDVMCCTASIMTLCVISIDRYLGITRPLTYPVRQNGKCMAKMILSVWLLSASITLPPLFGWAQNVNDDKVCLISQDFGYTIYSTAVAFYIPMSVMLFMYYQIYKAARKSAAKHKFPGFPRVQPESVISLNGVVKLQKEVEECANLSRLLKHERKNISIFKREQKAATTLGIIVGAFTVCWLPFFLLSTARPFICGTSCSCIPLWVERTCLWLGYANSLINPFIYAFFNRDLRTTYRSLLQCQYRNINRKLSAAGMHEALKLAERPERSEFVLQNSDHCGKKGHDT
For orientation: Cyclic AMP is a second messenger, typically raised through Gs and lowered through Gi signalling.

T1 sequence (P32305 whole entry): as above

In general, Ki refers to the equilibrium dissociation constant of an inhibitor or competing ligand from its target. For `COc1cccc(OC)c1-c1cccc2c1CC[C@H](N(C)C)C2`, the Ki was 2.55 nM in test [1]; 1340 nM in test [2]; 2.55 nM in test [3]; above 1000 nM in test [4]; 188 nM in test [5]. The same compound registered an Efficacy in test [6] below 10%.
On to `CCCN(CCC)[C@H]1CCc2c(cccc2-c2c(OC)cccc2OC)C1`, for which the Ki in test [1] is 7.9 nM; in test [2], 1450 nM; in test [3], 7.9 nM; in test [4], above 1000 nM; in test [5], 2090 nM. The compound also yielded an Efficacy in test [6] of 100%.
